From ChEMBL document CHEMBL1144688, “Gentisyl alcohol derivatives from the marine-derived fungus Penicillium terrestre” (J Nat Prod, 2008)

Legend:
[1] = DPPH radical scavenging activity; type: functional
Summary of the method: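 Samples dissolved in MeOH were mixed with methanolic DPPH, shaken and left for 30 min. Absorbance was read at 520 nm and percent inhibition calculated. IC50 is the concentration that scavenges 50% of the DPPH radicals.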

[2] = system: HL-60; assay: Cytotoxicity against human HL60 cells by MTT assay; type: functional, cell-based
Summary of the method: (§1)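 Cells at 5 × 10^4 cells/mL were preincubated for 24 h, then exposed to compounds in MeOH at various concentrations for 72 h. MTT (5 mg/mL) was added for 4 h, the formazan was dissolved in DMSO, and absorbance was read at 540 nm.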

[3] = system: A549; assay: Cytotoxicity against human A549 cells by SRB method; type: functional, cell-based
Summary of the method: (§2)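 Cells were plated at 2 × 10^5 cells/mL and treated with test compounds in MeOH over a concentration range for 24 h. They were then fixed with 12% TCA, stained with 0.4% SRB and read at 515 nm. IC50 was taken from the linear portion of log dose–response curves.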

[4] = system: Bel-7402; assay: Cytotoxicity against human BEL-7402 cells by SRB method; type: functional, cell-based; summary of the method: as §2
[5] = system: MOLT-4; assay: Cytotoxicity against human MOLT4 cells by MTT assay; type: functional, cell-based; summary of the method: as §1
[6] = target: Vascular endothelial growth factor receptor 2 (Homo sapiens) (UniProt P35968); conditions: at 10 µM
Vascular endothelial growth factor receptor 2 (Homo sapiens), sequence (P35968 whole entry): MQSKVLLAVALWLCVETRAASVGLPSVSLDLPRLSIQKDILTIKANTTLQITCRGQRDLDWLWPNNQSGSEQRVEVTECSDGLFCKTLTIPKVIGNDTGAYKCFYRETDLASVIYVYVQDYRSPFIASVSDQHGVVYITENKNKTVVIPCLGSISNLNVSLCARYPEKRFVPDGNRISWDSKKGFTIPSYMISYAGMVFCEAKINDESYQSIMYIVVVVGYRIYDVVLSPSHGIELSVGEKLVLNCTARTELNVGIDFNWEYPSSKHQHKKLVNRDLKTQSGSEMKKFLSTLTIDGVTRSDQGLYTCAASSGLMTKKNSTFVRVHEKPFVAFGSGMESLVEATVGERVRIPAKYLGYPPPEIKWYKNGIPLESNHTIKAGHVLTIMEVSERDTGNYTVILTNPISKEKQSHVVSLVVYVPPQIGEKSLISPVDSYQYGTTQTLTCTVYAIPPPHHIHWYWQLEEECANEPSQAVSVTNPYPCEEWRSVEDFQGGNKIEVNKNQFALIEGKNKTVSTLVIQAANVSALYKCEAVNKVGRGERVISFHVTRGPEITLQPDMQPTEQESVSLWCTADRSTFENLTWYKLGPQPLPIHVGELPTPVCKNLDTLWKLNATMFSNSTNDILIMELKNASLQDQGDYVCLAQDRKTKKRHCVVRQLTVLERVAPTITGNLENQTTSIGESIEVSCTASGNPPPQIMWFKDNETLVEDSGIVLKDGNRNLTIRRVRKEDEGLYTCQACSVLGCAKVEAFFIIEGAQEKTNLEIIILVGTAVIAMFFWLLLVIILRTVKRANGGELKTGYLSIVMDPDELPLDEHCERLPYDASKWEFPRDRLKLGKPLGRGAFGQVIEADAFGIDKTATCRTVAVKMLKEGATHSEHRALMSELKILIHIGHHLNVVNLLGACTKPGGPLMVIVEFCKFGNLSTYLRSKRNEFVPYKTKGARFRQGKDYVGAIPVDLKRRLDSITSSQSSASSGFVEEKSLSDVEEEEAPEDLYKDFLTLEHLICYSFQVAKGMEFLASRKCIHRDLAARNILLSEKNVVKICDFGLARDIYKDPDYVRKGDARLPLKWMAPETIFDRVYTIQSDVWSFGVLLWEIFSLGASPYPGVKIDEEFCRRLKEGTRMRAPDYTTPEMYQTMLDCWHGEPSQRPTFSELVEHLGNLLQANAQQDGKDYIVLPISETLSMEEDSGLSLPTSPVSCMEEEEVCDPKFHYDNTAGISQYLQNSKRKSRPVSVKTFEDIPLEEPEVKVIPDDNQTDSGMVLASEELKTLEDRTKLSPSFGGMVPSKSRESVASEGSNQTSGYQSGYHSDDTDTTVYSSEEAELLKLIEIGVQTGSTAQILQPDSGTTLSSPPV

[7] = target: Proto-oncogene tyrosine-protein kinase Src (Homo sapiens) (UniProt P12931); assay: Inhibition of Src kinase at 10 uM by ELISA
Proto-oncogene tyrosine-protein kinase Src (Homo sapiens), sequence (P12931 2-536 limits assumed): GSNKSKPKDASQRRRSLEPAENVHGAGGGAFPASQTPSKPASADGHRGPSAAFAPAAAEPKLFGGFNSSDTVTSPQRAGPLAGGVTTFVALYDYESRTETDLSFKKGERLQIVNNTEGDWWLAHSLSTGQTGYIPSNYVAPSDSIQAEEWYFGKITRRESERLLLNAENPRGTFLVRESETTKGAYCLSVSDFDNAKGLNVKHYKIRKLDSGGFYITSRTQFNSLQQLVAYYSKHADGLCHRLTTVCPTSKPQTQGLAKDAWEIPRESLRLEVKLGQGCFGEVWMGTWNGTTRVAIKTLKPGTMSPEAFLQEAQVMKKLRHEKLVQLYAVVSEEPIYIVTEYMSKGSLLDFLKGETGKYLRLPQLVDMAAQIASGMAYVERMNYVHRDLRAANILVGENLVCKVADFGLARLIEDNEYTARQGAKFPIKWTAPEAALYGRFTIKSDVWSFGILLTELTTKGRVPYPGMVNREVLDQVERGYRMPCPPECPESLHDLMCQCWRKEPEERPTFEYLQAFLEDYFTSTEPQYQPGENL
Summary of the method: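 ELISA on plates precoated with 20 µg/mL poly(Glu,Tyr)4:1, using purified kinase and 5 µM ATP in 50 mM HEPES pH 7.4 with MgCl2, MnCl2, Na3VO4 and DTT, for 1 h at 37 °C. Phosphotyrosine was detected with PY99 antibody, then HRP anti-mouse IgG and o-phenylenediamine/H2O2, read at 490 nm. Inhibition was calculated against the 1% DMSO control, in duplicate.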

| Structure (SMILES) | IC50 [1] [µM] | IC50 [2] [µM] | IC50 [3] [µM] | IC50 [4] [µM] | IC50 [5] [µM] | inhibition [6] [%] | inhibition [7] [%] |
| --- | --- | --- | --- | --- | --- | --- | --- |
| COCc1cc(O)ccc1O | 9.8 | 58.9 | > 100 | > 100 | 86.2 |  |  |
| COCc1cc(O)cc(Cl)c1O | 8.5 | 6.7 | 56.5 | 58.1 | 64.7 |  |  |
| OCc1cc(OCc2cc(O)ccc2O)cc(Cl)c1O | 4.4 | 5.3 | 14.3 | 38.5 | 5.5 |  |  |
| OCc1cc(OCc2cc(O)ccc2O)ccc1O | 6.2 | 54.7 | 9.6 | 59 | 6.4 |  |  |
| OCc1cc(O)c(Cc2cc(O)ccc2O)c(Cl)c1O | 4.1 | 5.1 | 5.7 | 6 | 6.5 | 31.8 | 35.9 |
| Oc1ccc(O)c(COCc2cc(O)cc(Cl)c2O)c1 | 4.3 | 6.1 | 18.3 | 62.3 | 5.8 |  |  |
| COCc1cc(O)c(Cc2cc(O)c(Cc3cc(O)ccc3O)cc2O)cc1O | 2.6 | 33.3 | 23.5 | 57 | 5.5 |  |  |
| Oc1ccc(O)c(COCc2cc(O)ccc2O)c1 | 4.6 | 5.5 | 18.2 | 57.3 | 5.6 |  |  |
| COCc1cc(O)c(Cc2cc(O)ccc2O)cc1O | 6.3 | 6.3 | 33.8 | 61.9 | 5.8 |  |  |
| OCc1c(O)c(Cl)cc(O)c1Cc1cc(O)ccc1O | 5.2 | 55 | 13.8 | 63.2 | 58.1 |  |  |
